In brackets after ≈: the same amount, converted by molar mass.
Columns and labels:
Type in all cases: functional
[1] = system: Enterococcus faecium; assay: In vitro minimum inhibitory concentration against Enterococcus faecium ATCC 8043 using brain-heart infusion agar
Procedure, shortened: (§1)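 Overnight cultures were grown in BHI broth at 36 °C. Twofold dilutions of a 2000 µg/mL stock were made in BHI agar, giving 200–0.005 µg/mL. Plates received about 10^4 organisms and were incubated for 18 h at 36 °C. MIC was the lowest concentration with no visible growth on the plate.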

[2] = system: Staphylococcus epidermidis; assay: In vitro minimum inhibitory concentration against Staphylococcus epidermidis 3159 using brain-heart infusion agar; procedure, shortened: as §1
[3] = system: Pseudomonas aeruginosa; assay: In vitro minimum inhibitory concentration against Pseudomonas aeruginosa A5007 using brain-heart infusion agar; procedure, shortened: as §1
[4] = system: Escherichia coli; assay: In vitro minimum inhibitory concentration against Escherichia coli Juhl using brain-heart infusion agar; procedure, shortened: as §1
[5] = system: Staphylococcus aureus; assay: In vivo antibacterial activity against Staphylococcus aureus NCTC 10649 infected mouse by subcutaneous administration; details: sc
Procedure, shortened: (§2)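 Compound was given in water or in dilute NaOH diluted with water, orally or subcutaneously. The dose was split equally between 1 and 5 h post-infection. Groups were 10 mice at ≥3 dose levels. ED50 was calculated from day-6 cumulative mortality by the trimmed Logit method.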

[6] = system: Streptococcus equinus; assay: In vitro minimum inhibitory concentration against Streptococcus bovis A5169 using brain-heart infusion agar; procedure, shortened: as §1
[7] = system: Staphylococcus aureus; assay: In vitro minimum inhibitory concentration against Staphylococcus aureus A 5177 using brain-heart infusion agar; procedure, shortened: as §1
[8] = system: Staphylococcus aureus; assay: In vitro minimum inhibitory concentration against Staphylococcus aureus ATCC 6538P using brain-heart infusion agar; procedure, shortened: as §1
[9] = system: Streptococcus pyogenes; assay: In vitro minimum inhibitory concentration against Streptococcus pyogenes 930 using brain-heart infusion agar; procedure, shortened: as §1
[10] = system: Staphylococcus aureus; assay: In vitro minimum inhibitory concentration against Staphylococcus aureus CMX 553 using brain-heart infusion agar; procedure, shortened: as §1
[11] = system: Staphylococcus aureus; assay: In vitro minimum inhibitory concentration against Staphylococcus aureus NCTC 10649 using brain-heart infusion agar; procedure, shortened: as §1
[12] = system: Acinetobacter; assay: In vitro minimum inhibitory concentration against Acinetobacter CMX 669 using brain-heart infusion agar; procedure, shortened: as §1
[13] = system: Pseudomonas aeruginosa; assay: In vitro minimum inhibitory concentration against Pseudomonas aeruginosa K799 / WT using brain-heart infusion agar; procedure, shortened: as §1
[14] = system: Streptococcus agalactiae; assay: In vitro minimum inhibitory concentration against Streptococcus agalactiae CMX 508 using brain-heart infusion agar; procedure, shortened: as §1
[15] = system: Klebsiella pneumoniae; assay: In vitro minimum inhibitory concentration against Klebsiella pneumoniae 8045 using brain-heart infusion agar; procedure, shortened: as §1
[16] = system: Klebsiella aerogenes; assay: In vitro minimum inhibitory concentration against Enterobacter aerogenes ATCC 13048 using brain-heart infusion agar; procedure, shortened: as §1
[17] = system: Staphylococcus aureus; assay: In vivo antibacterial activity against Staphylococcus aureus NCTC 10649 infected mouse by oral administration; procedure, shortened: as §2

| SMILES | MIC [1] [µg/mL] | MIC [2] [µg/mL] | MIC [3] [µg/mL] | MIC [4] [µg/mL] | ED50 [5] [mg/kg] | MIC [6] [µg/mL] | MIC [7] [µg/mL] | MIC [8] [µg/mL] | MIC [9] [µg/mL] | MIC [10] [µg/mL] | MIC [11] [µg/mL] | MIC [12] [µg/mL] | MIC [13] [µg/mL] | MIC [14] [µg/mL] | MIC [15] [µg/mL] | MIC [16] [µg/mL] | ED50 [17] [mg/kg] |
| --- | --- | --- | --- | --- | --- | --- | --- | --- | --- | --- | --- | --- | --- | --- | --- | --- | --- |
| CO/N=C1\CCN(c2nc3c(cc2F)c(=O)c(C(=O)O)cn3-c2ccc(F)cc2F)C1 | 0.39 (≈ 0.902 µM) | 0.1 (≈ 0.231 µM) | 6.2 (≈ 14.3 µM) | 0.78 (≈ 1.8 µM) | 4.7 | 1.56 (≈ 3.61 µM) | 0.1 (≈ 0.231 µM) | 0.05 (≈ 0.116 µM) | 0.78 (≈ 1.8 µM) | 0.1 (≈ 0.231 µM) | 0.05 (≈ 0.116 µM) | 1.56 (≈ 3.61 µM) | 6.2 (≈ 14.3 µM) | 0.39 (≈ 0.902 µM) | 0.78 (≈ 1.8 µM) | 3.1 (≈ 7.17 µM) | > 12 |
| CON=C1CCN(c2c(F)cc3c(=O)c(C(=O)O)cn(C4CC4)c3c2F)CC1 | 1.56 (≈ 3.99 µM) | 0.1 (≈ 0.256 µM) | > 100 | 1.56 (≈ 3.99 µM) |  | 3.1 (≈ 7.92 µM) | 0.1 (≈ 0.256 µM) | 0.05 (≈ 0.128 µM) | 1.56 (≈ 3.99 µM) | 0.1 (≈ 0.256 µM) | 0.05 (≈ 0.128 µM) | 3.1 (≈ 7.92 µM) | > 100 | 1.56 (≈ 3.99 µM) | 3.1 (≈ 7.92 µM) | > 100 |  |
| CON=C1CCN(c2nc3c(cc2F)c(=O)c(C(=O)O)cn3-c2ccc(F)cc2F)CC1 | 3.1 (≈ 6.94 µM) | 0.39 (≈ 0.874 µM) | 50 (≈ 112 µM) | 6.2 (≈ 13.9 µM) | > 8 | 6.2 (≈ 13.9 µM) | 0.2 (≈ 0.448 µM) | 0.1 (≈ 0.224 µM) | 3.1 (≈ 6.94 µM) | 0.39 (≈ 0.874 µM) | 0.2 (≈ 0.448 µM) | 12.5 (≈ 28 µM) | 25 (≈ 56 µM) | 1.56 (≈ 3.49 µM) | 3.1 (≈ 6.94 µM) | 12.5 (≈ 28 µM) | > 12 |
| O=C(O)c1cn(-c2ccc(F)cc2F)c2cc(N3CC/C(=N/O)C3)c(F)cc2c1=O | 0.2 (≈ 0.479 µM) | < 0.05 | 3.1 (≈ 7.43 µM) | 0.2 (≈ 0.479 µM) | 4.1 | 0.39 (≈ 0.934 µM) | < 0.05 | < 0.05 | 0.2 (≈ 0.479 µM) | < 0.05 | < 0.05 | 0.39 (≈ 0.934 µM) | 1.56 (≈ 3.74 µM) | 0.2 (≈ 0.479 µM) | 0.2 (≈ 0.479 µM) | 0.78 (≈ 1.87 µM) | > 12 |
| O=C(O)c1cn(-c2ccc(F)cc2F)c2cc(N3CCC(=NO)CC3)c(F)cc2c1=O | 0.39 (≈ 0.904 µM) | 0.1 (≈ 0.232 µM) | 6.2 (≈ 14.4 µM) | 0.39 (≈ 0.904 µM) | 3.2 | 1.56 (≈ 3.62 µM) | 0.1 (≈ 0.232 µM) | 0.05 (≈ 0.116 µM) | 0.39 (≈ 0.904 µM) | 0.1 (≈ 0.232 µM) | 0.1 (≈ 0.232 µM) | 1.56 (≈ 3.62 µM) | 3.1 (≈ 7.19 µM) | 0.39 (≈ 0.904 µM) | 0.39 (≈ 0.904 µM) | 3.1 (≈ 7.19 µM) | 6 |
| CO/N=C1\CCN(c2nc3c(cc2F)c(=O)c(C(=O)O)cn3C2CC2)C1 | 0.78 (≈ 2.16 µM) | 0.1 (≈ 0.278 µM) | 3.1 (≈ 8.6 µM) | 0.39 (≈ 1.08 µM) |  | 1.56 (≈ 4.33 µM) | 0.05 (≈ 0.139 µM) | 0.02 (≈ 0.0555 µM) | 0.78 (≈ 2.16 µM) | 0.05 (≈ 0.139 µM) | 0.02 (≈ 0.0555 µM) | 0.39 (≈ 1.08 µM) | 1.56 (≈ 4.33 µM) | 0.78 (≈ 2.16 µM) | 0.1 (≈ 0.278 µM) | 0.78 (≈ 2.16 µM) |  |
| CON=C1CCN(c2cc3c(cc2F)c(=O)c(C(=O)O)cn3-c2ccc(F)cc2F)CC1 | 3.1 (≈ 6.96 µM) | 0.1 (≈ 0.225 µM) | > 100 | 0.2 (≈ 0.449 µM) | > 8 | 6.2 (≈ 13.9 µM) | 0.1 (≈ 0.225 µM) | 0.05 (≈ 0.112 µM) | 1.56 (≈ 3.5 µM) | 0.2 (≈ 0.449 µM) | 0.05 (≈ 0.112 µM) | 6.2 (≈ 13.9 µM) | > 100 | 1.56 (≈ 3.5 µM) | 3.1 (≈ 6.96 µM) | > 100 | > 12 |
| CO/N=C1/CCN(c2cc3c(cc2F)c(=O)c(C(=O)O)cn3-c2ccc(F)cc2F)C1 | 0.39 (≈ 0.904 µM) | 0.05 (≈ 0.116 µM) | 6.2 (≈ 14.4 µM) | 0.78 (≈ 1.81 µM) |  | 1.56 (≈ 3.62 µM) | 0.05 (≈ 0.116 µM) | 0.02 (≈ 0.0464 µM) | 0.39 (≈ 0.904 µM) | 0.05 (≈ 0.116 µM) | 0.05 (≈ 0.116 µM) | 0.78 (≈ 1.81 µM) | 6.2 (≈ 14.4 µM) | 0.39 (≈ 0.904 µM) | 0.78 (≈ 1.81 µM) | 3.1 (≈ 7.19 µM) |  |
| O=C(O)c1cn(C2CC2)c2cc(N3CCNCC3)c(F)cc2c1=O [CIPROFLOXACIN] |  |  |  |  | 1.6 |  |  |  |  |  |  |  |  |  |  |  | 15.5 |
| NC1CCN(c2nc3c(cc2F)c(=O)c(C(=O)O)cn3-c2ccc(F)cc2F)C1 (stereo unspecified) [TOSUFLOXACIN] | 0.2 (≈ 0.495 µM) | 0.1 (≈ 0.247 µM) | 0.78 (≈ 1.93 µM) | 0.02 (≈ 0.0495 µM) |  | 0.39 (≈ 0.965 µM) | 0.05 (≈ 0.124 µM) | 0.02 (≈ 0.0495 µM) | 0.2 (≈ 0.495 µM) | 0.05 (≈ 0.124 µM) |  | 0.1 (≈ 0.247 µM) | 0.78 (≈ 1.93 µM) | 0.39 (≈ 0.965 µM) | 0.02 (≈ 0.0495 µM) | 0.05 (≈ 0.124 µM) |  |
